# Calls of active or inactive are those of the source. No cut-off for these calls is given here.
# Experiments:
# Aurora kinase B [1] = target: T1, Aurora kinase B (Homo sapiens, UniProt Q96GD4); test: Inhibition of recombinant full length His-tagged human Aurora B expressed in baculovirus expression system by Z'LYTE assay
# In short: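 Z'LYTE biochemical kinase assay run at the Km ATP concentration for each kinase. IC50 was determined and reported ± standard error.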
# Aurora kinase C = target: T2, Aurora kinase C (Homo sapiens, UniProt Q9UQB9); test: Inhibition of recombinant full length GST-tagged human Aurora C expressed in baculovirus expression system by Z'LYTE assay
# T2 sequence (Q9UQB9 whole entry): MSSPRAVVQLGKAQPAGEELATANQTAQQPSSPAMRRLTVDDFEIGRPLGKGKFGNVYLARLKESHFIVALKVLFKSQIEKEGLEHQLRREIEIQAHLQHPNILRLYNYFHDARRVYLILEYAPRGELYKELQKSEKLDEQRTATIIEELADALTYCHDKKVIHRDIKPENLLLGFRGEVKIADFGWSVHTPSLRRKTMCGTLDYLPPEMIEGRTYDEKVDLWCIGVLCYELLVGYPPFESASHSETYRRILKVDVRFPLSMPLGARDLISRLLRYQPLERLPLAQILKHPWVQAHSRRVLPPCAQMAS
# In short: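 Biochemical IC50 from a Z'LYTE kinase assay, with ATP at the Km for each kinase. Values are reported with standard error.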
# Aurora kinase B [2] = target: T1, Aurora kinase B; test: Inhibition of Aurora B in human HCT116 cells assessed as reduction in histone H3 phosphorylation at S10 residues after 4 hrs by Western blot analysis; format: cell-based
# In short: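 Cells were exposed to compound in dose-response for 4 h, then lysed for western blotting of histone H3 pS10. The cellular EC50 was derived from the dose-response curves. Three replicate experiments were run.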
# HCT-116 [3] = test: Cytotoxicity against human HCT116 cells assessed as reduction in cell viability after 72 hrs by CellTiter-Glo assay; format: functional, cell-based; details: HCT-116, 72 h
# In short: (§1)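 Cells were treated across a dose-response range for 72 h, and viability was read by CellTiter-Glo luminescence. Measurements were made in triplicate and reported with standard error.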
# HeLa = test: Cytotoxicity against human HeLa cells assessed as reduction in cell viability after 72 hrs by CellTiter-Glo assay; format: functional, cell-based; in short: as §1
# HEK293 = test: Cytotoxicity against human HEK293 cells assessed as reduction in cell viability after 72 hrs by CellTiter-Glo assay; format: cell-based; details: HEK293, 72 h; in short: as §1
# PC-3 = test: Cytotoxicity against human PC3 cells assessed as reduction in cell viability after 72 hrs by CellTiter-Glo assay; format: functional, cell-based; details: PC-3, 72 h; in short: as §1
# HCT-116 [4] = test: Induction of cell cycle arrest in human HCT116 cells assessed as accumulation of 4N DNA content at 500 nM after 48 hrs by propidium iodide staining-based flow cytometry; format: functional
# T1 sequence (Q96GD4 whole entry): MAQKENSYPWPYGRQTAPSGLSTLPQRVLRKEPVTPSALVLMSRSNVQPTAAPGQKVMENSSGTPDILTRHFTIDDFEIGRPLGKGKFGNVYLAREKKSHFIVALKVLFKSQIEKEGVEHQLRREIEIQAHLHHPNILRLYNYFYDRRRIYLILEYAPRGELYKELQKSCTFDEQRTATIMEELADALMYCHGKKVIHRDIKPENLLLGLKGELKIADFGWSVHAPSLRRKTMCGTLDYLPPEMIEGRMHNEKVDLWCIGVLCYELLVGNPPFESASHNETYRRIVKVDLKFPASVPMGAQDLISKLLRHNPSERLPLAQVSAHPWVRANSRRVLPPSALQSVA
smiles,measurement,setting,value
CCOC(=O)c1[nH]cc2c1NC1=C(C(=O)CCC1)[C@H]2c1cccc(Oc2nc3ccccc3[nH]2)c1,IC50,Aurora kinase B [1],34 nM
same,IC50,Aurora kinase C,91 nM
same,EC50,Aurora kinase B [2],27 nM
same,IC50,HCT-116 [3],3710 nM
same,IC50,HeLa,6.11 nM
same,IC50,HEK293,5860 nM
same,IC50,PC-3,> 10000 nM
same,Activity,HCT-116 [4],Active

# — ChEMBL document CHEMBL4184148 (Bioorg Med Chem Lett, 2017)
